Tests used:
[1] = test system: TEAD transcription (pan-TEAD response element luciferase reporter) in NCI-H226 cells; test: TEAD gene reporter; format: cell-based
How it was run: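 NCI-H226 cells (RPMI1640, 10% FBS, 1% penicillin/streptomycin) were transduced with TEAD luciferase reporter lentivirus plus 8 μg/mL polybrene and puromycin-selected from day 3. Reporter cells were seeded at 1000 cells/well in 384-well plates and dosed with test compound for 3 days. One-Glo luciferase signal was normalized to CellTiter-Glo viability.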

[2] = biological target: His-TEAD1-YBD recombinant protein (Homo sapiens, UniProt P28347); test: TEAD1 TR-FRET biochemical assay; format: binding; details: fixed time point 5 h
His-TEAD1-YBD recombinant protein, sequence (P28347 209-424): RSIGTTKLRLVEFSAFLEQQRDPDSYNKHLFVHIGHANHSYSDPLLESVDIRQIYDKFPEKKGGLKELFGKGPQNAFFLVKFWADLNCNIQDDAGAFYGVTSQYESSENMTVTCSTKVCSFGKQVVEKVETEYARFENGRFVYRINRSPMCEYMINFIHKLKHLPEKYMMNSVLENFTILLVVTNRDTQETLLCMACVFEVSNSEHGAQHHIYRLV
How it was run: (§1)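 100 nM His-TEAD-YBD was pretreated with test compound for 5 h. Then 800 nM FAM-labeled tracer built from a reversible pan-TEAD inhibitor was added, with anti-6His Tb cryptate antibody (50 ng/mL final). TR-FRET was read at 490/520 nm. IC50 is mean ± SEM of two experiments, each with three biological replicates.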

[3] = biological target: His-TEAD2-YBD recombinant protein (Homo sapiens, UniProt Q15562); test: TEAD2 TR-FRET biochemical assay; format: binding; details: fixed time point 5 h
His-TEAD2-YBD recombinant protein, sequence (Q15562 217-447 limits assumed): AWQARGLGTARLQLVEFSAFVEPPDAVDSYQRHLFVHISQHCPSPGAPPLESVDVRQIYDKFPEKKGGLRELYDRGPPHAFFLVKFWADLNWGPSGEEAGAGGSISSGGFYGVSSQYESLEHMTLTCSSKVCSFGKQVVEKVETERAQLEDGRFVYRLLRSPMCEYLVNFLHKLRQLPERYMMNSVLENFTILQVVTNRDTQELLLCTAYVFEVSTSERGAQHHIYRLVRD
How it was run: as §1

[4] = biological target: His-TEAD3-YBD recombinant protein (Homo sapiens, UniProt Q99594); test: TEAD3 TR-FRET biochemical assay; format: binding; details: fixed time point 5 h
His-TEAD3-YBD recombinant protein, sequence (Q99594 219-435 limits assumed): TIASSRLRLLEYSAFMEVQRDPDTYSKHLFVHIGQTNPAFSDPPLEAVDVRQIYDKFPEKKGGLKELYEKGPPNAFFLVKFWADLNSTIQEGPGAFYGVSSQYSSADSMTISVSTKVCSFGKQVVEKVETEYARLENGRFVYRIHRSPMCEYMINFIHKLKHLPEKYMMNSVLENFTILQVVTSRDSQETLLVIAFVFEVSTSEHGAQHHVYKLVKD
How it was run: as §1

[5] = biological target: His-TEAD4-YBD recombinant protein (Homo sapiens, UniProt Q15561); test: TEAD4 TR-FRET biochemical assay; format: binding; details: fixed time point 5 h
His-TEAD4-YBD recombinant protein, sequence (Q15561 217-434 limits assumed): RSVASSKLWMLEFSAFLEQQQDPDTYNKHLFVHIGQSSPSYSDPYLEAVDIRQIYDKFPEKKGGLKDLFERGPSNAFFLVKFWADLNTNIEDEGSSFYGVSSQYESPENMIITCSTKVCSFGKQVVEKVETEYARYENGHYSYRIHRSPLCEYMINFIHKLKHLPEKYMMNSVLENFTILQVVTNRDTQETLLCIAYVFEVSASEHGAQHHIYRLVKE
How it was run: as §1

[6] = test system: NF2-sufficient NCI-H28 mesothelioma cells; test: Proliferation assay in NCI-H28 cells; format: cell-based
[7] = biological target: recombinant TEAD1-YBD protein (Homo sapiens, UniProt P28347); test: Intact mass spectrometry analysis of covalent labeling; format: binding; details: 10-fold molar excess of compound, 1 h at rt
recombinant TEAD1-YBD protein, sequence (P28347 209-424): as the sequence (P28347 209-424) above
How it was run: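 TEAD1-YBD (residues 209−424, N-terminal 6×His) was expressed in Rosetta(DE3) pLysS and purified on cobalt resin, then by gel filtration. Protein was incubated with DMSO or test compound for 1 h at rt. It was desalted 4 min in 0.2 M acetic acid on a POROS 50R2 column and eluted with a 1-min 0–100% acetonitrile gradient in 0.2 M acetic acid. Analysis was electrospray (4.5 kV) ion-trap MS.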

Compound: 1-(trans-4-(5-Fluoropyrimidin-2-ylamino)-3-(4-(trifluoromethyl)-benzyloxy)piperidin-1-yl)prop-2-en-1-one [Compound 16]
- IC50 ([1]; read-out: IC50 in the reporter gene assay (TEAD transcription), NCI-H226 reporter cells, 3 day treatment, mean ± SEM): 171 ± 88 nM

Compound: C=CC(=O)N1C[C@@H](n2cc(-c3cccnc3)nn2)[C@H](OCc2ccc(C(F)(F)F)cc2)C1 (relative stereo) [Compound 1, 1-(trans-3-(4-(Pyridin-3-yl)-1H-1,2,3-triazol-1-yl)-4-((4-(trifluoromethyl)benzyl)oxy)pyrrolidin-1-yl)prop-2-en-1-one]
- TEAD1 TR-FRET IC50 [2]: low nanomolar
- TEAD2 TR-FRET IC50 [3]: low nanomolar
- TEAD3 TR-FRET IC50 [4]: low nanomolar
- TEAD4 TR-FRET IC50 [5]: low nanomolar
- EC50 ([1]; Homo sapiens, NCI-H226, 72 h, read-out: EC50 in the TEAD reporter assay): 106 ± 30 nM

Compound: C=CC(=O)N1C[C@@H](Nc2ncccn2)[C@H](OCc2ccc(C(F)(F)F)cc2)C1 (relative stereo) [Compound 14, 1-(trans-3-(Pyrimidin-2-ylamino)-4-((4-(trifluoromethyl)benzyl)-oxy)pyrrolidin-1-yl)prop-2-en-1-one]
- effect on proliferation of NCI-H28 cells [6]: limited effect

Compound: CN(C)C/C=C/C(=O)N1C[C@@H](n2cc(-c3cccnc3)nn2)[C@H](OCc2ccc(C(F)(F)F)cc2)C1 [Compound 19, (E)-4-(Dimethylamino)-1-((3R,4R)-3-(4-(pyridin-3-yl)-1H-1,2,3-triazol-1-yl)-4-(4-(trifluoromethyl)benzyloxy)pyrrolidin-1-yl)but-2-en-1-one]
- TEAD1 TR-FRET IC50 [2]: inactive
- TEAD2 TR-FRET IC50 [3]: inactive
- TEAD3 TR-FRET IC50 [4]: inactive
- TEAD4 TR-FRET IC50 [5]: inactive
- IC50 in the reporter gene assay (TEAD transcription) ([1]; NCI-H226 reporter cells, 3 day treatment, mean ± SEM): did not inhibit

Compound: C=C(F)C(=O)N1C[C@@H](Nc2ncccn2)[C@H](OCc2ccc(C(F)(F)F)cc2)C1 [Compound 22, 2-Fluoro-1-((3R,4R)-3-(pyrimidin-2-ylamino)-4-((4-(trifluoromethyl)benzyl)oxy)pyrrolidin-1-yl)prop-2-en-1-one]
- effect on proliferation of NCI-H28 cells [6]: limited effect
- covalent complex formation with TEAD1-YBD (intact mass shift) [7]: mass shift consistent with compound 22
